Here are results for 14 molecules from PubChem BioAssay AID651577 (The Scripps Research Institute Molecular Screening Center, 2012).

Each structure is given as a SMILES string. The source made the active and inactive calls.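 The calls were made as follows: active = IC50 at or below 10 µM; inactive = IC50 above 10 µM.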

The target in this assay is HCV core protein (core106) dimerization. Description: inhibitors of HCV core self-association, IC50 – biochemical, AlphaScreen luminescence, powder samples, late-stage follow-up (AID 651577). The note with it: AlphaScreen GST-/Flag-core106 dimerization. The gist of the method: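 Test system: HCV core106 protein domain, GST-tagged and Flag-tagged forms | Reagent: Anti-Flag acceptor and glutathione donor beads, 20 µg/mL each | Incubation: 1 h tagged-protein preincubation at room temperature, then 1 h per bead | Signal: AlphaScreen bead-proximity luminescence | Read-out: IC50 from four-parameter sigmoidal curve fit | Replication: Triplicate wells per concentration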

`Cc1ccc(Cc2c(C)nc3nc(SCC(=O)NCCN4CCCCCC4)nn3c2C)cc1`: the IC50 is 1.9 µM.

As to `Cc1ccc(Cc2c(C)nc3nc(SCC(=O)NCCN4CCN(Cc5ccccc5)CC4)nn3c2C)cc1`, the IC50 entry is “inactive”.

As for `Cc1ccc(Cc2c(C)nc3nc(SCC(=O)NCCN4CCCN(S(C)(=O)=O)CC4)nn3c2C)cc1`, the IC50 was 0.51 µM. Take `Cc1ccc(Cc2c(C)nc3nc(SCC(=O)NCCN4CCCCC4)nn3c2C)cc1`: the IC50 result is “inactive”. To `Cc1ccc(Cc2c(C)nc3nc(SCC(=O)NCCN4CCN(CCc5ccccc5)CC4)nn3c2C)cc1` belongs “inactive”; to `Cc1ccc(Cc2c(C)nc3nc(SCC(=O)NCCN4CCN(Cc5ccc(Cl)cc5)CC4)nn3c2C)cc1`, “inactive”.

For the molecule `Cc1ccc(Cc2c(CCc3ccccc3)nc3nc(SC(Cc4ccccc4)C(=O)NCCN4CCOCC4)nn3c2C)cc1` (centres undefined), the IC50 was 9.9 µM. To `Cc1ccc(Cc2c(C)nc3nc(SCC(=O)NCCN4CCNCC4)nn3c2C)cc1` belongs 8.4 µM; to `Cc1ccc(Cc2c(C)nc3nc(SCC(=O)NCCN4CCOCC4)nn3c2C)cc1`, 1 µM; to `Cc1ccc(Cc2c(C)nc3nc(SCC(=O)NCCN4CCN(C(=O)OC(C)(C)C)CC4)nn3c2C)cc1`, “inactive”.

On to `Cc1ccc(Cc2c(C)nc3nc(SCC(=O)NCCN4CCN(S(=O)(=O)c5ccccc5)CC4)nn3c2C)cc1`, for which the IC50 is 10.2 µM.

Consider `Cc1ccc(Cc2c(C)nc3nc(SCC(=O)NCCN4CCN(Cc5ccc(F)cc5)CC4)nn3c2C)cc1`, for which the IC50 entry is “inactive”. To `Cc1ccc(Cc2c(C)nc3nc(SCC(=O)NCCN4CCCN(S(=O)(=O)c5ccccc5)CC4)nn3c2C)cc1` belongs 1.6 µM; to `Cc1ccc(Cc2c(C)nc3nc(SCC(=O)NCCN4CCCN(S(=O)(=O)c5ccc(C)cc5)CC4)nn3c2C)cc1`, 2.6 µM.
